The target in assay [1] is T1, Opioid receptor (Mus musculus) (UniProt P42866+P32300+P33534). Briefly: Opioid receptors antagonist potency in reversing the effects of Met5E was determined in mouse isolated vas deferens. The assay is classed as functional, tissue-based. Summed up: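 Electrically stimulated mouse isolated vas deferens. Antagonism is measured against agonist-induced effects, with Met⁵-enkephalin as the δ agonist. Antagonist potency is expressed as pA₂.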

For assay [2], the target named is T1, Opioid receptor (Mus musculus). Kind of assay: Opioid receptors antagonist potency in reversing the effects of normorphine was determined in mouse isolated vas deferens. The assay is classed as functional, tissue-based.
Assay [3] addresses T2, Opioid receptor (Mus musculus, UniProt P42866+P32300+P33534). Kind of assay: Concentration required to inhibit the stereospecific [3H]diprenorphine binding Opioid receptors in the absence of sodium(Na+) was determined in mouse isolated vas deferens. The assay is classed as protein assay.
Assay [4] has as its target T2, Opioid receptor. Briefly: Concentration required to inhibit the stereospecific [3H]diprenorphine binding Opioid receptors in the presence of sodium(Na+) was determined in mouse isolated vas deferens. The class given is protein assay.

The structures appear in SMILES notation. A value given as a limit tells only on which side of the number the result lay.

T1 sequence (P32300 whole entry, looked up): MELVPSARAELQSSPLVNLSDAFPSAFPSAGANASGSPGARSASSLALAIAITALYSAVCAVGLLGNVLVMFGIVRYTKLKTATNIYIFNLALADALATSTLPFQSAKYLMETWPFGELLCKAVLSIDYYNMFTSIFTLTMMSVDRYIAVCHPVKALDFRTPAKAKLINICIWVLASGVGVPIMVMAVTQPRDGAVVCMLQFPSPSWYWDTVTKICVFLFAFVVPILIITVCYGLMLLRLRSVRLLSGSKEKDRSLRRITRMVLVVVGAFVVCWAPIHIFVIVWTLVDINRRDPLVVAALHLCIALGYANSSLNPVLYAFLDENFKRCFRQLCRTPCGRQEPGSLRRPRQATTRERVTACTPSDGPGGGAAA
T1 sequence (P33534 whole entry, looked up): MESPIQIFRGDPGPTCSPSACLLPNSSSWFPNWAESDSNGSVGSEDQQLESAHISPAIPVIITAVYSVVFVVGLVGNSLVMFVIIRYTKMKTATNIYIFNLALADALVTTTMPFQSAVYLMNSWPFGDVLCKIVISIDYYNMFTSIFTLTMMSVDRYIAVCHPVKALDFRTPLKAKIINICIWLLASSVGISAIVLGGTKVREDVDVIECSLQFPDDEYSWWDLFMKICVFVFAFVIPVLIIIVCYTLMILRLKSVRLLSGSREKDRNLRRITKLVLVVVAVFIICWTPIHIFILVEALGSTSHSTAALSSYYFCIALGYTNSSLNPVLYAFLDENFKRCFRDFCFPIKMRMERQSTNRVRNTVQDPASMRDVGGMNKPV
T1 sequence (P42866 whole entry, looked up): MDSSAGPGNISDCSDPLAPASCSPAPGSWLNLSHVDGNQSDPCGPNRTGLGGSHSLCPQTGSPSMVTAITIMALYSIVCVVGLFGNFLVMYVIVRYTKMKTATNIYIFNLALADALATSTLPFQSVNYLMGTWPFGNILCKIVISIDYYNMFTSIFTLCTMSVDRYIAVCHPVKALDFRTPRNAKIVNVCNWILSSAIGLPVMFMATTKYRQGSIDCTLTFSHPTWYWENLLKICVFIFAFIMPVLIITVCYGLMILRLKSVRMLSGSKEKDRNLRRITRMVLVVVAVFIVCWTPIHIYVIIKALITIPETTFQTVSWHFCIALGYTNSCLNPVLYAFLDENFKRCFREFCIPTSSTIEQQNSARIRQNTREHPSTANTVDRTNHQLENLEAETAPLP

For `C=CCN1CC[C@]23c4c5ccc(O)c4O[C@H]2[C@@H](O)C=C[C@H]3[C@H]1C5`, the Concentration in assay [1] amounted to 0.286 µM; in assay [2] it was 22.4 nM.

Take `C=CC[N+]1(C)CC[C@]23c4c5ccc(O)c4O[C@H]2[C@@H](O)C=CC3[C@H]1C5` (stereo in doubt; B): the values for the Concentration in assay [1] and in assay [2] were 4.92 µM and 59.2 nM, respectively.

As to `C=CC[N+]1(C)CC[C@]23c4c5ccc(O)c4O[C@H]2[C@@H](O)C=CC3[C@H]1C5` (stereo in doubt; A), the Concentration in assay [1] is more than 22 µM; in assay [2] it was 1250 nM.

One may read the IC50 as the midpoint of a concentration-inhibition curve. Turning to `C=CC[N+]1(C)CC[C@]23c4c5ccc(O)c4O[C@H]2[C@@H](O)C=CC3[C@H]1C5.[I-]` (stereo in doubt; A), the IC50 is 8.5 µM at Opioid receptor [3] and 11.5 µM on Opioid receptor [4].

As for `C=CC[N+]1(C)CC[C@]23c4c5ccc(O)c4O[C@H]2[C@@H](O)C=CC3[C@H]1C5.[I-]` (stereo in doubt; B), the values for the IC50 at Opioid receptor [3] and at Opioid receptor [4] were 0.44 µM and 0.51 µM, respectively.

The record behind these values is ChEMBL document CHEMBL1122178, “N-Methylnalorphine: definition of N-allyl conformation for antagonism at the opiate receptor” (J Med Chem, 1982).
